# Screening results from PubChem.
# This is one part of a sample in which hits are shown more often than they occur.
# INS-1E ATP HTS = INS-1E beta cell protection from cytokine death; actives 0.1% (n = 20,000); AID 488910; protection from cytokine-induced ATP loss, % at 10 µM; INS-1E cytokine-induced death, ATP luminescence, 48 h; normalised: neutral wells 0, positive control 100;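 active means mean replicate protection from cytokine-induced ATP loss at least 50% and at least 75% of replicates each reaching 50%; inconclusive means meets only one of the two criteria, mean or replicate share; inactive means fails both the mean and replicate share criteria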
#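 Test system: INS-1E rat cells | Quantity: 8000 cells per well | Medium: Phenol-red-free RPMI with 5% fetal bovine serum | Reagent: Cytokine cocktail of IFN-γ, TNF-α and IL-1β | Doses: One compound concentration, pin transfer | Timing: 48 h co-treatment, 10 min post-lysis read | Technique: Luminescent ATP assay (CellTiter-Glo)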
# A1 apoptosis 2 = A1 inhibition read as caspase activation; MEF A1-2A-BIM cells, caspase-Glo luminescence, 3 h; percent of clofoctol response, DMSO zero; caspase activation, % (no concentration beside the values); 24,000 tested, under 10 active; AID 2465; in the data active means caspase activation above about 5.9%; inconclusive means no clear call, values can overlap the other calls; inactive means below about 2.2%
#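 system = A1-2A-BIM-expressing MEF cells | quantity = 2500 MEF cells/well | dosing = 50 nL compound per well, pinned | schedule = overnight cell settling, then 3 h compound exposure, 37 °C | signal = luminescence from DEVD-luciferin Caspase-Glo reagent, 1:1 in 50 mM HEPES, 1 h RT | read-out = Caspase-3/7 activation, seen as rise in luminescence signal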
# T cruzi intra = inhibitors of intracellular Trypanosoma cruzi | intracellular Trypanosoma cruzi in host cells, plate reader | activity score (inhibition), % at 5.01 µM | actives 4.9% (n = 22,000) | AID 651903; in the data active means activity score above about 55%; inconclusive means no clear call, values can overlap the other calls;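 further: parasites and compound incubated about four days before reading; 0% = median of neutral control wells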
# * marks the source's active call; other numbers are inactive results; ? = inconclusive; . = no result given.
SMILES,INS-1E ATP HTS,A1 apoptosis 2,T cruzi intra
C[C@@H]1CN([C@@H](C)CO)C(=O)c2cccc(NC(=O)c3nc4ccccc4s3)c2O[C@@H]1CN(C)Cc1ccc(C(F)(F)F)cc1,-56,-1,61*
C[C@@H]1CN([C@@H](C)CO)C(=O)c2cc(NS(=O)(=O)c3ccccc3)ccc2O[C@H]1CN(C)Cc1ccc(C(F)(F)F)cc1,-18,.,44
O=C(N/N=C/c1ccc(S(=O)(=O)O)o1)c1ccccn1,-11,.,-17
C[C@H](CO)N1C[C@H](C)[C@H](CN(C)Cc2ccc(C(F)(F)F)cc2)Oc2ccc(NC(=O)Nc3ccc(F)cc3)cc2C1=O,.,-2,58*
O=C(CCCCCCC(=O)Nc1ccccc1O)N/N=C/c1ccccc1O,8,0,24
O=C1O[C@H](c2ccccc2)[C@H](c2ccccc2)N2[C@H]1[C@@H](C(=O)N1CCN(c3ncccn3)CC1)[C@]1(C(=O)Nc3ccccc31)[C@H]2c1ccccc1OCCO,.,-1,.
C[C@H](CO)N1C[C@H](C)[C@H](CN(C)C(=O)Nc2ccc(F)cc2)Oc2c(NC(=O)c3ccncc3)cccc2C1=O,2,.,81*
C[C@H]1CN([C@@H](C)CO)C(=O)Cc2cc(NC(=O)Cc3ccccc3)ccc2O[C@@H]1CN(C)Cc1ccc(-c2ccccc2)cc1,-19,.,64*
COc1ccc(S(=O)(=O)Nc2ccc3c(c2)CC(=O)N([C@H](C)CO)C[C@H](C)[C@H](CN(C)Cc2ccc(Cl)c(Cl)c2)O3)cc1,0,.,40
COC(=O)[C@H]1N=C(c2ccc(OCCCO)cc2)O[C@H]1c1ccccc1N=[N+]=[N-],.,-8,.
[N-]=[N+]=NCC(=O)N1CCC2(CC1)C(=O)NCN2c1ccccc1,.,1,.
O=C(N/N=C/c1c(F)c(F)c(F)c(F)c1F)c1ccccc1O,-37,-2,-11
C[C@H]1CN([C@@H](C)CO)C(=O)Cc2cc(NC(=O)Nc3ccc(F)cc3)ccc2O[C@@H]1CN(C)Cc1ccc(C(F)(F)F)cc1,-55,1,84*
C[C@H](CO)N1C[C@H](C)[C@@H](CN(C)Cc2ccncc2)Oc2ccc(NC(=O)Nc3ccc(C(F)(F)F)cc3)cc2CC1=O,.,0,.
COc1ccc(Br)c(/C=N/NC(=O)c2ccccc2O)c1,-15,.,-9
C[C@H](CO)N1C[C@H](C)[C@@H](CN(C)C(=O)Nc2ccc(C(F)(F)F)cc2)Oc2c(NC(=O)Nc3cccc4ccccc34)cccc2C1=O,-34,1,52
C[C@H](CO)N1C[C@H](C)[C@@H](CN(C)Cc2ccc(-c3ccccc3)cc2)Oc2ccc(NS(=O)(=O)c3cccs3)cc2CC1=O,.,0,.
C[C@H](CO)N1C[C@H](C)[C@H](CN(C)S(=O)(=O)c2cccs2)Oc2c(NC(=O)c3nc4ccccc4s3)cccc2C1=O,-16,0,76*
C[C@H](CO)N1C[C@H](C)[C@@H](CN(C)Cc2ccc3c(c2)OCO3)Oc2c(NC(=O)c3ccncc3)cccc2C1=O,15,0,76*
C[C@H](CO)N1C[C@H](C)[C@H](CN(C)S(=O)(=O)c2ccc(F)cc2)Oc2c(NC(=O)CCCCCC(=O)Nc3ccccc3N)cccc2C1=O,7,.,63*
O=C(N/N=C/c1ccc(Br)s1)c1ccccc1O,-118,-9,-15
C[C@@H]1CN([C@@H](C)CO)C(=O)c2cccc(NC(=O)NC3CCCCC3)c2O[C@H]1CN(C)C(=O)Nc1ccccc1,-4,-1,0
C[C@@H]1CN([C@@H](C)CO)C(=O)c2cc(NC(=O)Nc3ccc(C(F)(F)F)cc3)ccc2O[C@H]1CN(C)C(=O)Nc1ccc(C(F)(F)F)cc1,-106,-1,74*
C[C@H]1CN([C@@H](C)CO)C(=O)c2cc(NC(=O)Nc3ccc(C(F)(F)F)cc3)ccc2O[C@@H]1CN(C)Cc1ccc(Cl)c(Cl)c1,-52,.,11
O=C1N(CCS(=O)(=O)c2ccccc2)c2ccccc2[C@H]2OC(c3ccc(OCCCO)cc3)=N[C@@]12CCS(=O)(=O)c1ccccc1,.,-1,.
SMILES,INS-1E ATP HTS,A1 apoptosis 2,T cruzi intra
O=C(NCc1ccccc1)C1=C[C@@H](c2cccs2)C[C@@H](OCCCCO)O1,.,1,.
C[C@@H]1CN([C@H](C)CO)C(=O)Cc2cc(NC(=O)Nc3ccc(C(F)(F)F)cc3)ccc2O[C@@H]1CN(C)Cc1ccc(Oc2ccccc2)cc1,-35,1,80*
C[C@H](CO)N1C[C@H](C)[C@H](CN(C)C(=O)NC2CCCCC2)Oc2ncc(-c3ccc(F)cc3)cc2C1=O,.,.,-8
C[C@@H]1CN([C@H](C)CO)C(=O)Cc2cc(NS(=O)(=O)c3ccc(Cl)cc3)ccc2O[C@@H]1CN(C)Cc1ccc(-c2ccccc2)cc1,-42,.,67*
COc1ccc(/C=N/NC(=O)c2ccccn2)cc1,-11,-10,-14
C[C@@H]1CN([C@H](C)CO)C(=O)Cc2cc(N(C)C)ccc2O[C@@H]1CN(C)Cc1ccc(C(=O)Nc2ccccc2N)cc1,-14,0,63*
O=C(NO)c1ccc(C(=O)N/N=C/c2ccc3c(c2)CCO3)cc1,14,.,-3
C[C@@H]1CN([C@H](C)CO)C(=O)Cc2cc(NS(=O)(=O)c3ccc(Cl)cc3)ccc2O[C@@H]1CN(C)S(=O)(=O)c1cccs1,-5,.,74*
CC(C)=CCC[C@@H](C)C/C=N/NC(=O)c1cccc(C(=O)NO)c1,-5,0,-4
C[C@@H]1CN([C@H](C)CO)C(=O)Cc2cc(NS(=O)(=O)c3ccc(Cl)cc3)ccc2O[C@H]1CN(C)S(=O)(=O)c1ccc(F)cc1,10,0,-6
COc1ccc(NC(=O)Nc2ccc3c(c2)C(=O)N([C@H](C)CO)C[C@H](C)[C@H](CN(C)Cc2ccc(Cl)c(Cl)c2)OCCCC[C@@H](C)O3)cc1,-28,.,64*
O=C(NO)c1ccc(C(=O)N/N=C/c2ccc3ccccc3c2)cc1,3,.,-12
O=C(O)CCCCCCC(=O)N/N=C/c1ccc(C(F)(F)F)cc1,12,.,-9
C[C@H]1CN([C@@H](C)CO)C(=O)c2cccc(NC(=O)c3ccncc3)c2O[C@H]1CN(C)Cc1ccc(-c2ccccc2)cc1,-10,2,72*
COc1ccc(NC(=O)Nc2ccc3c(c2)CC(=O)N([C@@H](C)CO)C[C@H](C)[C@H](CN(C)Cc2ccc(C(=O)Nc4ccccc4N)cc2)O3)cc1,4,-1,45
[N-]=[N+]=NCC(=O)N1CCN(c2ccccc2)CC1,.,1,.
C[C@@H]1CN([C@@H](C)CO)C(=O)Cc2cc(NS(=O)(=O)c3ccccc3)ccc2O[C@@H]1CN(C)Cc1ccc(Cl)c(Cl)c1,-28,.,53
